System: MS2 coat protein
Assay: apparent Kd, MS2 coat protein; higher = weaker binding; RNA-MaP array
How it was run: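 Incubations were done at room temperature with fluorescently labeled MS2 coat protein at 1.5 nM to 3 μM and designed RNAs transcribed on an Illumina sequencing chip from sequenced DNA templates, with or without input ligand. Apparent Kd is the median of binding curves fitted for each cluster. Designs with fewer than 10 measured clusters were excluded.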

[1] = designed as: ON switch for flavin mononucleotide, no ligand
[2] = ligand present: flavin mononucleotide, designed as: ON switch for flavin mononucleotide
[3] = designed as: OFF switch for flavin mononucleotide, no ligand
[4] = ligand present: flavin mononucleotide, designed as: OFF switch for flavin mononucleotide
[5] = designed as: OFF switch for tryptophan, no ligand
[6] = ligand present: tryptophan, designed as: OFF switch for tryptophan

CACGCUCACCAGAAGGCAGAGCAUAAAUGACAUGAGGAUCACCCAUGUACGCAGGAGAUCGGGUCUGAGGAUAUGGCAAUAGGC
apparent Kd [1]: 21.4 nM
apparent Kd [2]: 20.5 nM

CAAUAACAGAAAGGAUAUGGGCUCGAUACAUGAGGAUCACCCAUGUCUCCGUCAACGCUCAGUGCCCAGAAGGUUCCGCAGAAU
apparent Kd [1]: 34 nM
apparent Kd [2]: 20.2 nM

AAGGAAUAUGAGGAUAUUGAUGCGAAACCUACUCAAGAAGGCAUAACAUGAGGAUCACCCAUGUGACCCUUAUA
apparent Kd [3]: 19.4 nM
apparent Kd [4]: 34.4 nM

AACUCCACCGCAGGAUAUCCGGUCUCUCUGUAGACGACAUGAGGAUCACCCAUGUAUCCGGGAAUGGAGAAGGGCGGUGCUCCU
apparent Kd [3]: 16.4 nM
apparent Kd [4]: 13 nM

GAAAUCAGAGGAUAUCAGUCAUGUCACAUGAGGAUCACCCAUGUUUGUGUUUUGGUAGAUUGAGAAGGCUGCGACC
apparent Kd [3]: 16.6 nM
apparent Kd [4]: 9.66 nM

AAGUGACAUGAGGAUCACCCAUGUGAGGAUAUGGCUGAACAGAAAUAUGGGAAAAGAGCCAGAAGGCACGCCGG
apparent Kd [3]: 62.3 nM
apparent Kd [4]: 112 nM

AUAAUAGUAGGAUAUACAUGAGGAUCACCCAUGUGACCGCUCAAAGAUAGCGAUGCUCGUAGAAGGACUGUGGA
apparent Kd [3]: 21.3 nM
apparent Kd [4]: 21.8 nM

UUAAUCGUGCAUGAUACCAGUAUCCGUAGAUACAUGAGGAUCACCCAUGUCUGGUUGGAAUACCCUUGGCAGCAUGGGUUGAGGA
apparent Kd (designed as: ON switch for theophylline, no ligand): 242 nM
apparent Kd (ligand present: theophylline, designed as: ON switch for theophylline): 249 nM

GACCGGUAUCCAGGAUAUGCAAUUAUUUACAUGAGGAUCACCCAUGUCGCAAGAGUAGGGGUGUAGCAGAAGGGGACAACAGCA
apparent Kd [3]: 70.7 nM
apparent Kd [4]: 62.7 nM

GCGAACGGACCGUUGCCUUCCUGUGUGCGGCGAGGACCGGUACGGCCGCCACUCGACUGCGUACAUGAGGAUCACCCAUGUUAGA
apparent Kd [5]: 26.5 nM
apparent Kd [6]: 66.3 nM

AUUGUGAUAGCAGGAUAUUGUAUUGGUACAUGAGGAUCACCCAUGUUAAAAUCCUCUUGAUUUAGCAAGAAGGGCUCCAUGGCA
apparent Kd [3]: 21.8 nM
apparent Kd [4]: 18.3 nM

CAGGAGCUAGAGAAGGAGGUUACGCCCACGGACCUAGGAUAUCUGUUCUGAGUUACAUGAGGAUCACCCAUGUGUCCGCGGUGG
apparent Kd [3]: 53.9 nM
apparent Kd [4]: 33 nM

UACCGACAUGAGGAUCACCCAUGUACUGCGCUUGGAGGAUAUCGGCUUGAUUUUGCGCGUCGAGAAGGCCAACCUA
apparent Kd [1]: 12.2 nM
apparent Kd [2]: 10.2 nM

AACAUGAGGAUCACCCAUGUCACAUACAAGUGGAGUUCUAUGAGAAGGGCGAAACGAAUGAGCACGCAGGAUAUCAGCGAUAAA
apparent Kd [1]: 13.5 nM
apparent Kd [2]: 11.3 nM

AAGAGUGUGAGAGGAUAUGCUUACCCAUAUCACAUGAGGAUCACCCAUGUCGGCGAUUGUAUUAUGCAGAAGGCUCAAGGACUC
apparent Kd [1]: 18.3 nM
apparent Kd [2]: 9.8 nM

CCAAAAUCGAAGAAGGCUAUGCGUACCAAUCUUAGAGGAUAUUCGACCUUAGCUAACAUGAGGAUCACCCAUGUGGGAAACACG
apparent Kd [3]: 28 nM
apparent Kd [4]: 19.5 nM

AUAAAUUUUACACGUUGCUACAUGAGGAUCACCCAUGUGUGGAGAAGGGAUCUGCCUACAAGGAAUCAGGAUAUCCAACUGUUC
apparent Kd [1]: 32.9 nM
apparent Kd [2]: 51.6 nM

CUUGAACCAUCACAUGAGGAUCACCCAUGUAGACUAUAAACUGAGGAUAUCACAGCGAGCAGUCAUGAGAAGGCAGAAUGACGG
apparent Kd [1]: 15.3 nM
apparent Kd [2]: 13.6 nM

GCUUUAUUCUAGAAGGCUUAUCAUGCAUAAUGUCUAGAAGUUCAGACAUGAGGAUCACCCAUGUAAGAGGAUAUAGCGUAAAGU
apparent Kd [3]: 26.9 nM
apparent Kd [4]: 31.3 nM

ACCUGGUGUAAGAAGGAGCAGAUAUAACGGUCGCUAGGAUAUUACCCUUCAAAAUGGGAUCUCACAUGAGGAUCACCCAUGUUA
apparent Kd [3]: 143 nM
apparent Kd [4]: 218 nM

UGAUGAUGACAGGAUAUUAGCGUAAUGAAACUUUAAGAAGGGUCGACAUGAGGAUCACCCAUGUAUGAUCUCGA
apparent Kd [3]: 5.5 nM
apparent Kd [4]: 5.38 nM

AAACCCAAAGUUAGGAUAUGCAUUGCCGGCCCUGUGCAGAAGGAACAUGAGGAUCACCCAUGUACUGGUGUUCG
apparent Kd [3]: 42.7 nM
apparent Kd [4]: 103 nM

CAGACCCGGAAGAAGGAGGAGACAUAAACACGCCUAGGAUAUACGCCUGAAUAAACGUAAACAUGAGGAUCACCCAUGUCAAAC
apparent Kd [1]: 9.5 nM
apparent Kd [2]: 8.4 nM

GUAUGCCACAGGGACAUGAGGAUCACCCAUGUAAAUACGGAUAGAAGGCGACGAGCGUAGCUCUUCGAGGAUAUAUGCUUUUUG
apparent Kd [3]: 31.5 nM
apparent Kd [4]: 34.2 nM

CUGUUACAUGAGGAUCACCCAUGUUUUUGGUUAAGAGGAUAUGGCACAUGGUUAAACGUUCCAGAAGGCUUUGCAC
apparent Kd [1]: 11.8 nM
apparent Kd [2]: 8.94 nM

AGUACCGUACGGAAAACAUGAGGAUCACCCAUGUCUAAUUAGAAGGAUAUGCUCUGUAAAUCGACGCAGAAGGUCAGCUAGAAU
apparent Kd [1]: 22.5 nM
apparent Kd [2]: 19 nM

UGGGAGUGAGGAUAUGUAUAUCUCAGGGCCGAGGAGAUGAAACAGAAGGCACAUGAGGAUCACCCAUGUUAUGA
apparent Kd [3]: 25.3 nM
apparent Kd [4]: 29.9 nM

GUGUCGCGUACAGGAUAUGCUUAGGCGCUGCCCUCACAUGAGGAUCACCCAUGUAGUUUCCGCAGGCAGAAGGGUACUGACGUC
apparent Kd [3]: 9.67 nM
apparent Kd [4]: 16.2 nM

AAGAACCAGAUAGGAUAUCCGUUUAAAUCACAAGGAGAAGGAUCAAAUACAAAACAUGAGGAUCACCCAUGUGGAAGAUAGCUA
apparent Kd [1]: 33.2 nM
apparent Kd [2]: 18.7 nM

AAAACUUAUCAGAAGGAACGCACUCAACCGUUGUUAGGAUAUGAUCACCUAACAUGAGGAUCACCCAUGUUCACAGUAGGAGAC
apparent Kd [1]: 130 nM
apparent Kd [2]: 89.5 nM

UACCCUCGAGGAUAUUAGCUAGCGAACAUGAGGAUCACCCAUGUGCAUCUUCCCAGCCGUUAAGAAGGCGAUUACC
apparent Kd [3]: 93.1 nM
apparent Kd [4]: 79.2 nM

AAAAGCAGGGUCAGGAUAUAGGGUUCACUGUUGGCCUAGAAGGGACAUGAGGAUCACCCAUGUAUAGUAGUGGG
apparent Kd [3]: 347 nM
apparent Kd [4]: 262 nM

CAUGAGAGAUUGUUUUGUGACUCUAACGAUACCAGAGUAGGACUUCUCCCUUGGCAGCGUGUGACAUGAGGAUCACCCAUGUCCA
apparent Kd (designed as: OFF switch for theophylline, no ligand): 10.6 nM
apparent Kd (ligand present: theophylline, designed as: OFF switch for theophylline): 11.7 nM

GUACUGUACAAGAAGGUUGAUUUGCAUCAAGAUCCGAUUUACAUGAGGAUCACCCAUGUUUUAUCAAAGGAUAUUGGUACAACG
apparent Kd [3]: 11 nM
apparent Kd [4]: 66.8 nM

GGACAUUGUCCUAUUCACAUGAGGAUCACCCAUGUCACAACUAGAAGGGAGCGAUAACAAUUUCCUCAGGAUAUAGUUCGCGGC
apparent Kd [1]: 28.2 nM
apparent Kd [2]: 24.7 nM

CUCCUCACCGUGAGGAUAUAGUAUUCCGGUUGUUACUAGAAGGCACAUGAGGAUCACCCAUGUUACGGUUCCCA
apparent Kd [3]: 13.4 nM
apparent Kd [4]: 50.6 nM

CUAAGCUCGGACAAGGAUAUUAAUUACUAGACAUGAGGAUCACCCAUGUCAACAGACUGGAGGAUUAAGAAGGUGAUUGAAAACCC
apparent Kd [1]: 21.8 nM
apparent Kd [2]: 19.4 nM

GGUUCCGCUAAGGUGAAACAUGAGGAUCACCCAUGUCAAUCUGAGGAUAUUUAUCUCGACGAGGCAAAGAAGGCAGACUCGCGG
apparent Kd [3]: 9.53 nM
apparent Kd [4]: 14.8 nM

CCCAAUUUCCGAGAUAUGGGUCCAACUAAACGAGGACCGGUACGGCCGCCACUCGACUACAAACAUGAGGAUCACCCAUGUAAAG
apparent Kd [5]: 17 nM
apparent Kd [6]: 17.4 nM

CGUUCAGAUCAUGAUAACAUGAGGAUCACCCAUGUGGAAUAAUAGGAUAUGGAGAACAAAAUUAACCAGAAGGAUUAUAACAAA
apparent Kd [1]: 70 nM
apparent Kd [2]: 44.9 nM

CCUGACAUGAGGAUCACCCAUGUGUGAGCACGAGGACCGGUACGGCCGCCACUCGCGUUGCCGGCCGGACUAUCUGGCGAAGUCA
apparent Kd (designed as: ON switch for tryptophan, no ligand): 32.9 nM
apparent Kd (ligand present: tryptophan, designed as: ON switch for tryptophan): 35.1 nM

UAGUUGCAUACAUGAGGAUCACCCAUGUUUUAAUGGGUAACUAGAAGGUGUUGACGUUGGCUAAACAAGGAUAUAGUUCGUGCU
apparent Kd [3]: 43.3 nM
apparent Kd [4]: 46.5 nM

CGGACCUGAGAGAAGGGCAGCCGACAUGAGGAUCACCCAUGUAAUCGAGGACCAUCCUCAUUUUUGCAGGAUAUCUAUUGUUAU
apparent Kd [3]: 35.4 nM
apparent Kd [4]: 37.3 nM

GCCCGGACACAAGGAUAUCAGACCAAUACAUGAGGAUCACCCAUGUCGGGCCUCUAAGUACGACCUGAGAAGGUGUCUCCCAGU
apparent Kd [3]: 421 nM
apparent Kd [4]: 345 nM

AUAGCCAAACAAGGAUAUACGCGCGUCACAGAAAAUGGGACAUGAGGAUCACCCAUGUGGGAAGAGUAGAAGGUGUUUCCAGAU
apparent Kd [3]: 251 nM
apparent Kd [4]: 147 nM

AUCAGUGGCUAGGAUAUGUUAGUCAGAUAUACAACAGAAGGAGCGACAUGAGGAUCACCCAUGUUACAGUGGAG
apparent Kd [3]: 13 nM
apparent Kd [4]: 22.2 nM

UCUUUAAGCACAGGAUAUUGGUACAUGAGGAUCACCCAUGUGGAUCGUACUACCUCUCCACCGGACAAGAAGGGUGCGCCUACG
apparent Kd [1]: 172 nM
apparent Kd [2]: 125 nM

Reference: the EternaBench riboswitch data
